Published values of several laboratories.
Target: Mitogen-activated protein kinase kinase kinase 7 (MAP3K7, Homo sapiens, UniProt O43318)
Residues used in one study (O43318 1-606): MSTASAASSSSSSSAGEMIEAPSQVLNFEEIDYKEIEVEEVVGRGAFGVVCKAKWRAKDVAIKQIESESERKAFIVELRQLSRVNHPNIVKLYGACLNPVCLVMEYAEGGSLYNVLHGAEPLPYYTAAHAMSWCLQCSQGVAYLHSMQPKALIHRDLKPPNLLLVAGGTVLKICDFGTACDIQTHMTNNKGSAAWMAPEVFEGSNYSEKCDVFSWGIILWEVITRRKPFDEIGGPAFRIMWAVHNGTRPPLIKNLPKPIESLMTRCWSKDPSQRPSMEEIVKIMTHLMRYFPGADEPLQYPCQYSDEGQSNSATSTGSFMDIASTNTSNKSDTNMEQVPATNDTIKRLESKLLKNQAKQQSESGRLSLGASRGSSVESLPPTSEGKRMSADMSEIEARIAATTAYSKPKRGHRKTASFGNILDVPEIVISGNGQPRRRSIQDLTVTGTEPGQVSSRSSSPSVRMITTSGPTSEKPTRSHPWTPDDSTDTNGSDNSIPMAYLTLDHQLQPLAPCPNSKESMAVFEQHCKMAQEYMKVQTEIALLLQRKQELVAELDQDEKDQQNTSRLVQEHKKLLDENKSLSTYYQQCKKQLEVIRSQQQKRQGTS

Compound	observed	mode	technique	concentration	measurement	result
Cc1nccc(COC(=O)N2C[C@@H]3[C@@H](CNC(=O)c4ccc5[nH]nnc5c4)[C@@H]3C2)n1	cell-free assay		competition with immobilised ligand	1 µM	remaining binding	75%
Oc1cccc(-c2nc(N3CCOCC3)c3oc4ncccc4c3n2)c1	enzyme activity	inhibitor		10 µM	remaining activity	79%
Cc1ccc(Nc2nccc(N(C)c3ccc4c(C)n(C)nc4c3)n2)cc1S(N)(=O)=O	enzyme activity	inhibitor		0.3 µM	inhibition	-8%
Cc1nc(C2CCN(C(=O)c3ccc(OC(F)(F)F)cc3N)CC2)c2ncc(N3CCN(C)CC3)cc2n1	cell-free assay		competition with immobilised ligand	1 µM	remaining binding	100%
Cc1ccc(C(=O)NCc2ccsc2)cc1C#Cc1cn(C(C)C)c2ncnc(N)c12	enzyme activity	inhibitor		1 µM	activity vs control	112%
O=C1NC(=O)c2cc(Nc3ccc(F)cc3)c(Nc3ccc(F)cc3)cc21	cell-free assay			0.5 µM	remaining signal	98.8%
COc1ccc2cc(OCC3(C(=O)O)CN(C(=O)c4ccc(F)cc4)C3)ccc2c1	cell-free assay		competition with immobilised ligand	1 µM	remaining binding	96%
FC(F)(F)Oc1cccc(-c2cnc3ccc(-c4ccncc4)nn23)c1	enzyme activity	inhibitor	radiometric	1 µM	activity vs control	58%
N#CCCc1ccc2c(c1)-c1[nH]c3ccc([N+](=O)[O-])cc3c1CC(=O)N2	cell-free assay			0.5 µM	remaining signal	38.1%
C[C@H](c1ccc(F)cc1)N(Cc1cccc(C(=O)O)c1)C(=O)c1cnc2ccccc2c1	cell-free assay		competition with immobilised ligand	1 µM	remaining binding	100%
CS(=O)(=O)CCNCc1ccc(-c2ccc3ncnc(Nc4ccc(OCc5cccc(F)c5)c(Cl)c4)c3c2)o1	cell-free assay			0.5 µM	remaining signal	89%
O=c1nc(-c2ccccn2)sc2ccccc12	binding		competition with immobilised ligand	1 µM	remaining binding	78%
COc1cc(Nc2cnc(C#N)c(O[C@H](C)CN(C)C)n2)ncc1-c1cnn(C)c1	enzyme activity	inhibitor	radiometric	10 µM	remaining activity	53%
CN(C(=O)c1ccccc1)c1cc(N(C)c2ccc3c(c2)CCc2ccc(C(=O)NCCN4CCOCC4)cc2C3=O)ccc1F	cell-free assay		competition with immobilised ligand	1 µM	remaining binding	100%
N[C@@H]1CCN(c2nccc(-c3cnn4ncccc34)n2)C1	binding			1 µM	remaining binding	91%
CCCS(=O)(=O)Nc1ccc(F)c(C(=O)c2c[nH]c3ncc(-c4ccc(Cl)cc4)cc23)c1F	enzyme activity	inhibitor		1 µM	inhibition	< 10%
c1ccc(CNc2nc(N3CCOc4ccccc43)nc3c2CCCC3)cc1	target engagement in cells	inhibitor	chemoproteomics	20 mM	inhibition	-10.3%
CCN(CC)CCNC(=O)c1c(C)[nH]c(/C=C2\C(=O)Nc3ccc(F)cc32)c1C	enzyme activity	inhibitor		10 µM	inhibition	92%
Cc1cc(NC(=O)c2cccc3cc(-c4cccc5[nH]nc(N)c45)ccc23)ccc1F	enzyme activity	inhibitor		0.1 µM	activity vs control	100%
CCN(CC)c1ccc(C2=NNC(=O)CC2C)cc1[N+](=O)[O-] (stereo not drawn)	enzyme activity	inhibitor		10 µM	remaining activity	107%
O=C(Nc1cnn(-c2csc(C(=O)NC3COC3)c2)c1)Nc1ccccc1Cl	enzyme activity	inhibitor		5 µM	remaining activity	98%
COc1cccc2c(NCc3ccccc3)nc(-n3c(N)nc4ccccc43)nc12	target engagement in cells	inhibitor	chemoproteomics	20 mM	inhibition	-6.3%
Cc1ccc(C(=O)Nc2ccc(CN3CCN(C)CC3)c(C(F)(F)F)c2)cc1C#Cc1cnc2cccnn12	enzyme activity	inhibitor		23.5 nM	remaining activity	3.3%
CCCOc1ccc([C@H]2[C@H](C(=O)O)[C@@H](c3ccc4c(c3)OCO4)CN2CC(=O)Nc2c(CC)cccc2CC)cc1	cell-free assay		competition with immobilised ligand	1 µM	remaining binding	100%
COc1cc(Cl)c(C(=O)N[C@@H](CN[C@H]2CC[C@@H](N)CC2)Cc2ccc(C#N)cc2)cc1-c1ccc(CN[C@H](C)c2ccc(C)cc2)o1	enzyme activity	inhibitor		1 µM	remaining activity	96%
Cc1sc(C(=O)NC2COC2)cc1-n1cc(NC(=O)Nc2c(F)cccc2Cl)cn1	enzyme activity	inhibitor		10 µM	remaining activity	98.4%
CS(=O)(=O)N1CCCC(NC(=O)[C@H](CCC2CCCCC2)NC(=O)c2ccc(CNC(=O)c3cnc4ccccn34)cc2)C1 (stereo partly drawn)	cell-free assay		competition with immobilised ligand	0.1 µM	remaining binding	94%
